Experimental findings from ChEMBL document CHEMBL1141140, “Antifungal agents. 11. N-substituted derivatives of 1-[(aryl)(4-aryl-1H-pyrrol-3-yl)methyl]-1H-imidazole: synthesis, anti-Candida activity, and QSAR studies” (2005) are described below.

The experiment concerns Candida albicans. In words: Ratio of the in vitro minimal inhibitory to that of bifonazole against Candida albicans (MIC(compound)/MIC(bifonazole)). It counts as functional. The method, boiled down: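 Broth microdilution per NCCLS M27-A2 against 12 Candida albicans strains (AIDS oropharyngeal, HIV vulvovaginitis isolates, ATCC 24433 and 20891, lab strains 3153 and CA2). Inoculum ~10^4 cells/mL in RPMI 1640, pH 7.0; DMSO stocks 6.4 mg/mL, twofold dilutions 0.016–64 μg/mL; read at 24 h, 28 °C, no visible growth. Mean MIC over strains converted to μmol/mL, divided by bifonazole MIC.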
Turning to `Fc1ccc(-n2ccc(C(c3ccc(Cl)cc3)n3ccnc3)c2)cc1` (stereo not given), the Ratio turned out to be 2.7.

On to `COc1ccc(C(Cc2ccc([N+](=O)[O-])cc2)n2ccnc2)cc1` (stereo not given), for which the Ratio is listed as 17.

As to `Cc1ccc(C(c2ccn(-c3ccccc3)c2)n2ccnc2)cc1` (stereo not given), the Ratio stood at 1.2.

`COc1ccc(C(Cc2ccccc2F)n2ccnc2)cc1` (stereo not given): the Ratio was determined as 49.

On to `c1ccc(C(c2ccn(-c3ccccc3)c2)n2ccnc2)cc1` (stereo not given), for which the Ratio came out at 2.3.

In the case of `COc1ccc(C(Cc2cccc(F)c2)n2ccnc2)cc1` (stereo not given), the Ratio turned out to be 51.

As for `Cn1cc(-c2ccccc2)c(C(c2ccc3ccccc3c2)n2ccnc2)c1` (stereo not given), the Ratio is given as 63.

As for `c1ccc(-c2c[nH]cc2C(c2cccc3ccccc23)n2ccnc2)cc1` (stereo not given), the Ratio came to 1.7.

As to `COc1ccc(C(Cc2ccc(F)cc2)n2ccnc2)cc1` (stereo not given), the Ratio came to 23.

`COc1ccc(C(Cc2cccc(Cl)c2)n2ccnc2)cc1` (stereo not given): the Ratio came out at 44.

With `COc1ccc(C(Cc2cccc(-n3cccc3)c2)n2ccnc2)cc1` (stereo not given), the Ratio was 45.

Take `Cc1ccc(C(c2ccn(-c3ccc(F)cc3)c2)n2ccnc2)cc1` (stereo not given): the Ratio amounted to 3.1.

For `COc1ccc(C(Cc2ccccc2Cl)n2ccnc2)cc1` (stereo not given), the Ratio is reported as 63.

In the case of `Cn1cc(-c2ccccc2)c(C(c2cccc3ccccc23)n2ccnc2)c1` (stereo not given), the Ratio is 6.

For `COc1ccc(C(Cc2ccccc2[N+](=O)[O-])n2ccnc2)cc1` (stereo not given), the Ratio is listed as 97.

Consider `COc1ccc(C(Cc2ccccc2-n2cccc2)n2ccnc2)cc1` (stereo not given), for which the Ratio is 7.8.

On to `Fc1ccc(C(c2ccn(-c3ccc(F)cc3)c2)n2ccnc2)cc1` (stereo not given), for which the Ratio is 1.4.

Take `Fc1ccc(-n2ccc(C(c3ccccc3)n3ccnc3)c2)cc1` (stereo not given): the Ratio was 4.1.

As to `c1ccc(-c2c[nH]cc2C(c2ccc3ccccc3c2)n2ccnc2)cc1` (stereo not given), the Ratio came out at 3.8.

Take `Clc1ccc(-n2ccc(C(c3ccccc3)n3ccnc3)c2)cc1` (stereo not given): the Ratio is given as 0.7.

Regarding `Cc1ccc(C(c2ccn(-c3ccc(Cl)cc3)c2)n2ccnc2)cc1` (stereo not given), the Ratio is listed as 1.1.

`c1ccc(C(c2ccc(-n3cccc3)cc2)n2ccnc2)cc1` (stereo not given): the Ratio came out at 6.8.

On to `Fc1ccc(C(c2ccn(-c3ccc(Cl)cc3)c2)n2ccnc2)cc1` (stereo not given), for which the Ratio came to 2.8.

Turning to `Nc1ccc(-c2c[nH]cc2C(c2ccc(Cl)cc2Cl)n2ccnc2)cc1` (stereo not given), the Ratio is reported as 28.

Turning to `Oc1ccc(-c2c[nH]cc2C(c2ccc(Cl)cc2Cl)n2ccnc2)cc1` (stereo not given), the Ratio worked out at 26.

On to `CC(Cc1ccc(Cl)cc1Cl)n1ccnc1.COc1ccccc1` (stereo not given), for which the Ratio amounted to 1.

Consider `Fc1ccc(C(c2ccn(-c3ccccc3)c2)n2ccnc2)cc1` (stereo not given), for which the Ratio was determined as 1.8.

For the compound `CSc1ccc(-c2c[nH]cc2C(c2ccc(Cl)cc2Cl)n2ccnc2)cc1` (stereo not given), the Ratio worked out at 2.8.

Regarding `FC(F)(F)c1ccc(-c2c[nH]cc2C(c2ccc(Cl)cc2Cl)n2ccnc2)cc1` (stereo not given), the Ratio is reported as 2.2.

Take `CC(Cc1ccc(N)cc1)n1ccnc1.COc1ccccc1` (stereo not given): the Ratio came to 1.4.

Regarding `Clc1ccc(C(c2ccn(-c3ccc(Cl)cc3)c2)n2ccnc2)cc1` (stereo not given), the Ratio worked out at 7.3.

With `N#Cc1ccc(-c2c[nH]cc2C(c2ccc(Cl)cc2Cl)n2ccnc2)cc1` (stereo not given), the Ratio stood at 4.3.

With `O=[N+]([O-])c1ccc(-c2c[nH]cc2C(c2ccc(Cl)cc2Cl)n2ccnc2)cc1` (stereo not given), the Ratio stood at 4.5.

Regarding `Clc1ccc(C(c2c[nH]cc2-c2ccc(-c3ccccc3)cc2)n2ccnc2)c(Cl)c1` (stereo not given), the Ratio is 4.3.

With `Clc1ccc(C(c2c[nH]cc2-c2ccc(-n3cccc3)cc2)n2ccnc2)c(Cl)c1` (stereo not given), the Ratio is recorded as 1.3.
